Results taken from ChEMBL document CHEMBL4190220, “Withanolides from Aeroponically Grown Physalis peruviana and Their Selective Cytotoxicity to Prostate Cancer and Renal Carcinoma Cells” (J Nat Prod, 2017).
Active and inactive are the calls of the source. The rule behind the calls is not given here.

Columns and labels:
CWR22R [1] = assay: Cytotoxicity against human 22Rv1 cells assessed as reduction in cell viability after 72 hrs by CellTiter96 AQueous one solution cell proliferation assay; type: functional, cell-based; details: 22Rv1, 72 h
Method in brief: (§1)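 MTS viability in RPMI with 5% fetal calf serum, 2.0 mM L-glutamine, nonessential amino acids, 1.0 mM pyruvate, penicillin/streptomycin, 10 mM HEPES and 2-mercaptoethanol. Cells were seeded at 10 000 (LNCaP) or 5000 (others) and grown overnight at 37 °C. Serial dilutions in DMSO went into triplicate wells for 72 h. MTS was read at 490 nm after 2 h. IC50 ± SD from dose–response curves, at least three independent experiments.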

M14 [2] = assay: Cytotoxicity against human M14 cells assessed as reduction in cell viability after 72 hrs by CellTiter96 AQueous one solution cell proliferation assay; type: functional, cell-based; details: M14, 72 h
Method in brief: (§2)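 MTS viability in DMEM with 5% fetal calf serum, 2.0 mM L-glutamine, nonessential amino acids, 1.0 mM pyruvate, penicillin/streptomycin, 10 mM HEPES and 2-mercaptoethanol. 5000 cells were grown overnight at 37 °C. Serial DMSO dilutions went into triplicate wells for 72 h. MTS absorbance was read at 490 nm after 2 h. IC50 ± SD from at least three independent dose–response experiments.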

HFF [3] = assay: Cytotoxicity against HFF cells assessed as reduction in cell viability after 72 hrs by CellTiter96 AQueous one solution cell proliferation assay; type: cell-based; details: Homo sapiens; method in brief: as §1
SK-MEL-28 [4] = assay: Cytotoxicity against human SK-MEL-28 cells assessed as reduction in cell viability after 72 hrs by CellTiter96 AQueous one solution cell proliferation assay; type: functional, cell-based; details: SK-MEL-28, 72 h; method in brief: as §2
ACHN [5] = assay: Cytotoxicity against human ACHN cells assessed as reduction in cell viability after 72 hrs by CellTiter96 AQueous one solution cell proliferation assay; type: functional, cell-based; method in brief: as §1
LNCaP [6] = assay: Cytotoxicity against human LNCAP cells assessed as reduction in cell viability after 72 hrs by CellTiter96 AQueous one solution cell proliferation assay; type: functional, cell-based; method in brief: as §1
CWR22R [7] = assay: Cytotoxicity against human 22Rv1 cells assessed as reduction in cell viability up to 5 uM after 72 hrs by CellTiter96 AQueous one solution cell proliferation assay; type: functional, cell-based
Method in brief: (§3)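 Cells in RPMI with 5% fetal calf serum, glutamine, nonessential amino acids, pyruvate, HEPES, 2-mercaptoethanol and antibiotics. Seeded at 10 000 (LNCaP) or 5000 (others) and grown overnight at 37 °C, then exposed to compound in DMSO, triplicate wells, 72 h. Read by MTS at 490 nm after 2 h. % cytotoxicity = (A medium − A treatment)/A medium × 100.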

HFF [8] = assay: Cytotoxicity against HFF cells assessed as reduction in cell viability up to 5 uM after 72 hrs by CellTiter96 AQueous one solution cell proliferation assay; type: cell-based; details: human; method in brief: as §3
M14 [9] = assay: Cytotoxicity against human M14 cells assessed as reduction in cell viability up to 5 uM after 72 hrs by CellTiter96 AQueous one solution cell proliferation assay; type: functional, cell-based
Method in brief: (§4)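 Melanoma cells in DMEM-based medium (5% fetal calf serum, glutamine, nonessential amino acids, pyruvate, HEPES, 2-mercaptoethanol, antibiotics). 5000 cells were grown overnight at 37 °C, then exposed to compound in DMSO in triplicate wells for 72 h. MTS absorbance at 490 nm after 2 h. % cytotoxicity = (A medium − A treatment)/A medium × 100.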

LNCaP [10] = assay: Cytotoxicity against human LNCAP cells assessed as reduction in cell viability up to 5 uM after 72 hrs by CellTiter96 AQueous one solution cell proliferation assay; type: functional, cell-based; method in brief: as §3
SK-MEL-28 [11] = assay: Cytotoxicity against human SK-MEL-28 cells assessed as reduction in cell viability up to 5 uM after 72 hrs by CellTiter96 AQueous one solution cell proliferation assay; type: functional, cell-based; method in brief: as §4
ACHN [12] = assay: Cytotoxicity against human ACHN cells assessed as reduction in cell viability up to 5 uM after 72 hrs by CellTiter96 AQueous one solution cell proliferation assay; type: functional, cell-based; method in brief: as §3

Structure (SMILES) | IC50 (CWR22R [1]) | IC50 (M14 [2]) | IC50 (HFF [3]) | IC50 (SK-MEL-28 [4]) | IC50 (ACHN [5]) | IC50 (LNCaP [6]) | Activity (CWR22R [7]) | Activity (HFF [8]) | Activity (M14 [9]) | Activity (LNCaP [10]) | Activity (SK-MEL-28 [11]) | Activity (ACHN [12])
CC1=C(CO)C[C@H]([C@](C)(O)[C@]2(O)CC[C@@]3(O)[C@@H]4CC=C5CC=CC(=O)[C@]5(C)[C@H]4CC[C@]23C)OC1=O | 210 nM | > 2000 nM | > 2000 nM | > 2000 nM | > 2000 nM | 240 nM |  |  |  |  |  | 
CC1=C(C)C(=O)O[C@@H]([C@](C)(O)[C@]2(O)CC[C@@]3(O)[C@@H]4[C@@H](O)C=C5C=CCC(=O)[C@]5(C)[C@H]4CC[C@]23C)C1 | 990 nM | > 2000 nM | > 2000 nM | > 2000 nM | > 2000 nM | 940 nM |  |  |  |  |  | 
CC(=O)OC[C@]12CC[C@H]3[C@@H](C[C@H]4O[C@]45CC=CC(=O)[C@]35C)[C@]1(O)CC[C@@]2(O)[C@@](C)(O)[C@H]1CC(C)=C(C)C(=O)O1 | 30 nM | > 2000 nM | > 2000 nM | > 2000 nM | 570 nM |  |  |  |  |  |  | 
CC1=C(C)C(=O)O[C@@H]([C@](C)(O)[C@]2(O)CC[C@@]3(O)[C@@H]4CC=C5CC=CC(=O)[C@]5(C)[C@H]4CC[C@]23C)C1 [WITHANOLIDE F] | 70 nM | > 2000 nM | > 2000 nM | > 2000 nM | > 2000 nM | 130 nM |  |  |  |  |  | 
CO[C@H]1C=CC(=O)[C@]2(C)[C@H]3CC[C@]4(C)[C@](O)([C@@](C)(O)[C@H]5CC(C)=C(C)C(=O)O5)CC[C@@]4(O)[C@@H]3C[C@H]3O[C@]132 | 240 nM | > 2000 nM | > 2000 nM | > 2000 nM | > 2000 nM | 330 nM |  |  |  |  |  | 
CC1=C(C)C(=O)O[C@@H]([C@](C)(O)[C@]2(O)CC[C@@]3(O)[C@@H]4C[C@H]5O[C@]56CC=CC(=O)[C@]6(C)[C@H]4CC[C@]23C)C1 [WITHANOLIDE E] | 70 nM | > 2000 nM | > 2000 nM | > 2000 nM | 460 nM | 60 nM |  |  |  |  |  | 
CC1=C(C)[C@H](O)[C@H]([C@](C)(O)[C@]2(O)CC[C@@]3(O)[C@@H]4C[C@H]5O[C@]56CC=CC(=O)[C@]6(C)[C@H]4CC[C@]23C)OC1=O | 890 nM | > 2000 nM | > 2000 nM | > 2000 nM | > 2000 nM | > 2000 nM |  |  |  |  |  | 
C[C@H]1C[C@H]([C@](C)(O)[C@]2(O)CC[C@@]3(O)[C@@H]4C[C@H]5O[C@]56CC=CC(=O)[C@]6(C)[C@H]4CC[C@]23C)OC(=O)[C@@H]1C | 210 nM | > 2000 nM | > 2000 nM | > 2000 nM | > 2000 nM | 290 nM |  |  |  |  |  | 
COc1cccc2c1C(=O)c1c(O)c3c(c(O)c1C2=O)C[C@@](O)(C(=O)CO)C[C@@H]3O[C@H]1C[C@H](N)[C@H](O)[C@H](C)O1 [DOXORUBICIN] | 20 nM | 90 nM |  | 250 nM | 20 nM | 20 nM |  |  |  |  |  | 
CC1=C(C)C(=O)O[C@@H]([C@](C)(O)[C@]2(O)CC[C@@]3(O)[C@@H]4CC=C5[C@@H](O)C=CC(=O)[C@]5(C)[C@H]4CC[C@]23C)C1 | 70 nM | > 2000 nM | > 2000 nM | > 2000 nM | 1000 nM | 110 nM |  |  |  |  |  | 
CO[C@]12CC=CC(=O)[C@]1(C)[C@H]1CC[C@]3(C)[C@](O)([C@@](C)(O)[C@H]4CC(C)=C(C)C(=O)O4)CC[C@@]3(O)[C@@H]1C[C@H]2O |  |  |  |  |  |  | inactive | Non-Toxic | inactive | inactive | inactive | inactive
CC1=C(C)[C@H](O)[C@H]([C@](C)(O)[C@H]2CC[C@@]3(O)[C@@H]4C[C@H]5O[C@]56CC=CC(=O)[C@]6(C)[C@H]4CC[C@]23C)OC1=O |  |  |  |  |  |  | inactive | Non-Toxic | inactive | inactive | inactive | inactive
CC1=C(C)C(=O)O[C@@H]([C@](C)(O)[C@]2(O)CC[C@@]3(O)[C@@H]4[C@@H](O)C=C5CC=CC(=O)[C@]5(C)[C@H]4CC[C@]23C)C1 | 560 nM | > 2000 nM | > 2000 nM | > 2000 nM | > 2000 nM | 330 nM |  |  |  |  |  | 
CC1=C(C)C(=O)O[C@@H]([C@](C)(O)[C@]2(O)CC[C@@]3(O)[C@@H]4C[C@H](Cl)[C@]5(O)[C@@H](O)C=CC(=O)[C@]5(C)[C@H]4CC[C@]23C)C1 |  |  |  |  |  |  | inactive | Non-Toxic | inactive | inactive | inactive | inactive
CC1=C(C)C(=O)O[C@@H]([C@](C)(O)[C@]2(O)CC[C@@]3(O)[C@@H]4C[C@H]5O[C@]56[C@@H](O)C=CC(=O)[C@]6(C)[C@H]4CC[C@]23C)C1 | 90 nM | > 2000 nM | > 2000 nM | > 2000 nM | > 2000 nM | 160 nM |  |  |  |  |  | 
C[C@H]1C(=O)OC[C@H]1C[C@@H](O)[C@](C)(O)[C@]1(O)CC[C@@]2(O)[C@@H]3C[C@H]4O[C@]45CC=CC(=O)[C@]5(C)[C@H]3CC[C@]12C |  |  |  |  |  |  | inactive | Non-Toxic | inactive | inactive | inactive | inactive
CC1=C(C)C(=O)O[C@@H]([C@](C)(O)[C@]2(O)CC[C@@]3(O)[C@@H]4[C@@H](O)[C@H]5O[C@]56CC=CC(=O)[C@]6(C)[C@H]4CC[C@]23C)C1 | 260 nM | > 2000 nM | > 2000 nM | > 2000 nM | > 2000 nM | 330 nM |  |  |  |  |  | 
